Source: ChEMBL document CHEMBL1132142, “Extension of the polyanionic cosalane pharmacophore as a strategy for increasing anti-HIV potency” (J Med Chem, 1999)

How the values were obtained:
CD4+ve Th [1] = experiment: Compound was tested for binding of the gp120 (strain IIIb)to the CD4+ T-cell lines at 0.65 uM; type: functional
Method in brief: (§1)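 Recombinant gp120 (strain IIIB) binding to MT-4 (CD4+ T-cell) cells was measured at each listed concentration. Read-out was % positive cells and % inhibition, alongside an isotype mAb control.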

CD4+ve Th [2] = experiment: Compound was tested for binding of the gp120 (strain IIIb)to the CD4+ T-cell lines at 16 uM; type: functional; method in brief: as §1
CD4+ve Th [3] = experiment: Compound was tested for binding of the gp120 (strain IIIb)to the CD4+ T-cell lines at 3.2 uM; type: functional; method in brief: as §1
CD4+ve Th [4] = experiment: Compound was tested for binding of the gp120 (strain IIIb)to the CD4+ T-cell lines at 81 uM; type: functional; method in brief: as §1
CEM-SS [5] = experiment: The compound was evaluated for cytotoxicity in CEM-SS cells; type: functional, Homo sapiens
Method in brief: (§2)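 Uninfected cells (CEM-SS or MT-4, per line) were incubated with the drug in a microtiter XTT assay. Viability was expressed as percent of the uninfected drug-free control. CC50 is the concentration causing 50% cell death. Triplicates were run per plate on two sister plates, and the two plate values were averaged.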

CEM-SS [6] = experiment: The compound was evaluated for inhibition of cytopathic effect of HIV-1 RF in CEM-SS cells; type: functional, cell-based, Homo sapiens
Method in brief: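 XTT-based microtiter cytoprotection assay measuring protection from HIV-1-induced cytopathic effect, read as percent of the uninfected drug-free control. EC50 is the concentration giving 50% protection in infected cultures. Results were confirmed by cell-free supernatant reverse transcriptase and p24 levels. Each plate was run in triplicate, and the EC50 values from two sister plates were averaged.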

MT4 [7] = experiment: The compound was evaluated for cytotoxicity in MT-4 cells; type: functional, Homo sapiens; method in brief: as §2
MT4 [8] = experiment: The compound was evaluated for inhibition of cytopathic effect of HIV-1 IIIB in MT-4 cells; type: functional, cell-based, Homo sapiens
MT4 [9] = experiment: The compound was evaluated for inhibition of cytopathic effect of HIV-2ROD in MT-4 cells; type: functional, cell-based, Homo sapiens; details: mt4
MT4 [10] = experiment: Compound was tested for binding of the mAb (NEA9305) to the V3 loo[p of gp120, expressed on HIV-1 infected MT-4 cells at 81 uM; type: functional, Homo sapiens
Method in brief: (§3)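 Binding of mAb NEA9305 to the gp120 V3 loop expressed on HIV-1-infected MT-4 cells was measured at each listed concentration. Results were given as % positive cells and % inhibition, with an isotype mAb control.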

MT4 [11] = experiment: Compound was tested for binding of the mAb (NEA9305) to the V3 loo[p of gp120, expressed on HIV-1 infected MT-4 cells at 16 uM; type: functional, Homo sapiens; method in brief: as §3
MT4 [12] = experiment: Compound was tested for binding of the mAb (NEA9305) to the V3 loo[p of gp120, expressed on HIV-1 infected MT-4 cells at 0.65 uM; type: functional, Homo sapiens; method in brief: as §3
MT4 [13] = experiment: Compound was tested for binding of the mAb (NEA9305) to the V3 loo[p of gp120, expressed ion HIV-1 infected MT-4 cells at 3.2 uM; type: functional, Homo sapiens; method in brief: as §3
CD4+ve Th [14] = experiment: Compound was tested for binding of the gp120 (strain IIIb)to the CD4+ T-cell lines at 0.73 uM; type: functional; method in brief: as §1
CD4+ve Th [15] = experiment: Compound was tested for binding of the gp120 (strain IIIb)to the CD4+ T-cell lines at 18 uM; type: functional; method in brief: as §1
CD4+ve Th [16] = experiment: Compound was tested for binding of the gp120 (strain IIIb)to the CD4+ T-cell lines at 3.7 uM; type: functional; method in brief: as §1
CD4+ve Th [17] = experiment: Compound was tested for binding of the gp120 (strain IIIb)to the CD4+ T-cell lines at 92 uM; type: functional; method in brief: as §1
MT4 [18] = experiment: (§4) Compound was tested for binding of the mAb (NEA9305) to the V3 loo[p of gp120, expressed on HIV-1 infected MT-4 cells at 92 uM; type: functional, Homo sapiens; method in brief: as §3
MT4 [19] = experiment: (§5) Compound was tested for binding of the mAb (NEA9305) to the V3 loo[p of gp120, expressed ion HIV-1 infected MT-4 cells at 3.7 uM; type: functional; details: Homo sapiens; method in brief: as §3
MT4 [20] = experiment: (§6) Compound was tested for binding of the mAb (NEA9305) to the V3 loo[p of gp120, expressed on HIV-1 infected MT-4 cells at 0.73 uM; type: functional; details: Homo sapiens; method in brief: as §3
MT4 [21] = experiment: as §4; type: functional; details: Homo sapiens; method in brief: as §3
MT4 [22] = experiment: (§7) Compound was tested for binding of the mAb (NEA9305) to the V3 loo[p of gp120, expressed on HIV-1 infected MT-4 cells at 18 uM; type: functional, Homo sapiens; method in brief: as §3
MT4 [23] = experiment: as §5; type: functional, Homo sapiens; method in brief: as §3
MT4 [24] = experiment: as §6; type: functional, Homo sapiens; method in brief: as §3
MT4 [25] = experiment: as §7; type: functional; details: Homo sapiens; method in brief: as §3

**Q.** How did the Positive cells (CD4+ve Th [1]) turn out when `CC(C)CCCC(C)[C@H]1CC[C@H]2[C@@H]3CCC4C[C@@H](CCC=C(c5cc(Cl)c(OCc6ccc(C(=O)[O-])cc6)c(C(=O)[O-])c5)c5cc(Cl)c(OCc6ccc(C(=O)[O-])cc6)c(C(=O)[O-])c5)CC[C@]4(C)[C@H]3CC[C@]12C.[Na+].[Na+].[Na+].[Na+]` (some centres not stated) was run?
**A.** 76.2%

**Q.** What about the inhibition at 0.65 µM (CD4+ve Th [1]) of the same compound?
**A.** 22%

**Q.** What about the Positive cells (CD4+ve Th [2]) of the same compound?
**A.** 6.9%

**Q.** What about the inhibition at 16 µM (CD4+ve Th [2]) of the same compound?
**A.** 99%

**Q.** And the Positive cells (CD4+ve Th [3])?
**A.** 19.9%

**Q.** What about the inhibition at 3.2 µM (CD4+ve Th [3]) of the same compound?
**A.** 82%

**Q.** And the Positive cells (CD4+ve Th [4])?
**A.** 7.8%

**Q.** And the inhibition at 81 µM (CD4+ve Th [4])?
**A.** 98%

**Q.** And the Cytotoxicity (CEM-SS [5])?
**A.** 76 µM

**Q.** What about the EC50 (CEM-SS [6]; cem-ss) of the same compound?
**A.** 800 nM

**Q.** And the Cytotoxicity (MT4 [7])?
**A.** 95 µM

**Q.** What about the EC50 (MT4 [8]; mt4) of the same compound?
**A.** 1400 nM

**Q.** What about the EC50 (MT4 [9]) of the same compound?
**A.** 22000 nM

**Q.** And the Positive cells (MT4 [10])?
**A.** 26.9%

**Q.** What about the Positive cells (MT4 [11]) of the same compound?
**A.** 33.6%

**Q.** And the Positive cells (MT4 [12])?
**A.** 66.6%

**Q.** And the Positive cells (MT4 [13])?
**A.** 60.9%

**Q.** `CC(C)CCCC(C)[C@H]1CC[C@H]2[C@@H]3CCC4C[C@@H](CCC=C(c5cc(Cl)c(OCc6ccc(C(=O)O)cc6)c(C(=O)O)c5)c5cc(Cl)c(OCc6ccc(C(=O)O)cc6)c(C(=O)O)c5)CC[C@]4(C)[C@H]3CC[C@]12C` (some centres not stated) was tested. Which Positive cells (CD4+ve Th [14]) did it give?
**A.** 88.2%

**Q.** What about the inhibition at 0.73 µM (CD4+ve Th [14]) of the same compound?
**A.** 9%

**Q.** What about the Positive cells (CD4+ve Th [15]) of the same compound?
**A.** 8.3%

**Q.** And the inhibition at 18 µM (CD4+ve Th [15])?
**A.** 98%

**Q.** What about the Positive cells (CD4+ve Th [16]) of the same compound?
**A.** 25.3%

**Q.** What about the inhibition at 3.7 µM (CD4+ve Th [16]) of the same compound?
**A.** 79%

**Q.** What about the Positive cells (CD4+ve Th [17]) of the same compound?
**A.** 6.8%

**Q.** And the inhibition at 92 µM (CD4+ve Th [17])?
**A.** 99%

**Q.** What about the Cytotoxicity (CEM-SS [5]) of the same compound?
**A.** 72 µM

**Q.** And the EC50 (CEM-SS [6]; Homo sapiens, CEM-SS)?
**A.** 500 nM

**Q.** What about the Cytotoxicity (MT4 [7]) of the same compound?
**A.** 88 µM

**Q.** What about the EC50 (MT4 [8]; Homo sapiens, MT4) of the same compound?
**A.** 1700 nM

**Q.** What about the Positive cells (MT4 [18]) of the same compound?
**A.** 23.8%

**Q.** What about the inhibition at 3.7 µM (MT4 [19]) of the same compound?
**A.** 16%

**Q.** What about the inhibition at 0.73 µM (MT4 [20]) of the same compound?
**A.** 3%

**Q.** And the inhibition at 92 µM (MT4 [21])?
**A.** 76%

**Q.** And the Positive cells (MT4 [22])?
**A.** 34.4%

**Q.** And the Positive cells (MT4 [23])?
**A.** 58.4%

**Q.** What about the Positive cells (MT4 [24]) of the same compound?
**A.** 65.9%

**Q.** And the inhibition at 18 µM (MT4 [25])?
**A.** 58%
